# Test results from ChEMBL document CHEMBL3400032 (Bioorg Med Chem, 2015).
# Tests used:
# Liver microsome [1] = assay: Clearance in human liver microsomes assessed per mg protein
# Liver microsome [2] = assay: Clearance in Sprague-Dawley rat liver microsomes assessed per mg protein
# [3] = Permeability of the compound at pH 5 by PAMPA; assay type: ADME; conditions: read-out: permeability
# [4] = Permeability of the compound at pH 7.4 by PAMPA; assay type: ADME; conditions: read-out: permeability
# [5] = AUC in rat at 3 mg/kg, iv; assay type: ADME, organism-based; set-up: dose 3 mg/kg, route intravenous; conditions: plasma
# [6] = Clearance in rat at 3 mg/kg, iv; assay type: ADME, organism-based; set-up: dose 3 mg/kg, route intravenous; conditions: in vivo
# [7] = Volume of distribution at steady state in rat at 3 mg/kg, iv; assay type: ADME, organism-based; set-up: route intravenous, dose 3 mg/kg; conditions: in vivo, read-out: Vdss
# [8] = Half life in rat at 3 mg/kg, iv; assay type: ADME, organism-based; set-up: dose 3 mg/kg, route intravenous; conditions: in vivo
# [9] = Drug metabolism in Sprague-Dawley rat liver S9 fraction assessed as compound remaining at 1 uM after 30 mins by HPLC/MS/MS analysis relative to control; assay type: ADME, subcellular; conditions: read-out: Stability
# Method in brief: (§1)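 Test compound at 1 µM final, incubated 30 min at 37 °C in serum, or in S9 mix (50 mM potassium phosphate pH 7.4, 3 mM NADPH, 1 mg protein/mL pooled male SD rat or human liver S9). Preincubated 5 min at 37 °C, compound added in acetonitrile–water (1:1), stopped with ice-cold acetonitrile, centrifuged, filtered, parent and carboxylate hydrolysate quantified by HPLC-MS/MS.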
# [10] = Drug metabolism in rat serum assessed as compound remaining at 1 uM after 30 mins by HPLC/MS/MS analysis relative to control; assay type: ADME, cell-free; conditions: read-out: Stability; method in brief: as §1
# [11] = Drug metabolism in human liver S9 fraction assessed as compound remaining at 1 uM after 30 mins by HPLC/MS/MS analysis relative to control; assay type: ADME, subcellular; conditions: read-out: Stability; method in brief: as §1
# [12] = Drug metabolism in human serum assessed as compound remaining at 1 uM after 30 mins by HPLC/MS/MS analysis relative to control; assay type: ADME, cell-free; conditions: read-out: Stability; method in brief: as §1
# [13] = Drug metabolism in Sprague-Dawley rat liver S9 fraction assessed as 2-(3-aminopiperidin-1-yl)-3-(2-chlorobenzyl)-5-methyl-4-oxo-4,5-dihydro-3H-imidazo[4,5-c]quinoline-8-carboxylic acid formation at 1 uM after 30 mins by HPLC/MS/MS analysis relative to control; assay type: ADME, subcellular; conditions: s9, 0.5 h; method in brief: as §1
# Serum [14] = assay: Drug metabolism in rat serum assessed as 2-(3-aminopiperidin-1-yl)-3-(2-chlorobenzyl)-5-methyl-4-oxo-4,5-dihydro-3H-imidazo[4,5-c]quinoline-8-carboxylic acid formation at 1 uM after 30 mins by HPLC/MS/MS analysis relative to control; assay type: ADME, cell-free; conditions: 0.5 h; method in brief: as §1
# [15] = Drug metabolism in human liver S9 fraction assessed as 2-(3-aminopiperidin-1-yl)-3-(2-chlorobenzyl)-5-methyl-4-oxo-4,5-dihydro-3H-imidazo[4,5-c]quinoline-8-carboxylic acid formation at 1 uM after 30 mins by HPLC/MS/MS analysis relative to control; assay type: ADME, subcellular; conditions: s9, 0.5 h; method in brief: as §1
# Serum [16] = assay: Drug metabolism in human serum assessed as 2-(3-aminopiperidin-1-yl)-3-(2-chlorobenzyl)-5-methyl-4-oxo-4,5-dihydro-3H-imidazo[4,5-c]quinoline-8-carboxylic acid formation at 1 uM after 30 mins by HPLC/MS/MS analysis relative to control; assay type: ADME, cell-free; conditions: 0.5 h; method in brief: as §1
# Rattus norvegicus [17] = assay: Oral bioavailability in rat assessed as 2-(3-aminopiperidin-1-yl)-3-(2-chlorobenzyl)-5-methyl-4-oxo-4,5-dihydro-3H-imidazo[4,5-c]quinoline-8-carboxylic acid level at 10 mg/kg; assay type: ADME, organism-based; conditions: in vivo
# [18] = Drug metabolism in Sprague-Dawley rat liver S9 fraction assessed as 2-(3-aminopiperidin-1-yl)-3-(2-chlorobenzyl)-5-methyl-4-oxo-4,5-dihydro-3H-imidazo[4,5-c]quinoline-7-carboxylic acid formation at 1 uM after 30 mins by HPLC/MS/MS analysis relative to control; assay type: ADME, subcellular; conditions: s9, 0.5 h; method in brief: as §1
# Serum [19] = assay: Drug metabolism in rat serum assessed as 2-(3-aminopiperidin-1-yl)-3-(2-chlorobenzyl)-5-methyl-4-oxo-4,5-dihydro-3H-imidazo[4,5-c]quinoline-7-carboxylic acid formation at 1 uM after 30 mins by HPLC/MS/MS analysis relative to control; assay type: ADME, cell-free; conditions: 0.5 h; method in brief: as §1
# [20] = Drug metabolism in human liver S9 fraction assessed as metabolite 3 formation at 1 uM after 30 mins by HPLC/MS/MS analysis relative to control; assay type: ADME, subcellular; conditions: s9, 0.5 h; method in brief: as §1
# Serum [21] = assay: Drug metabolism in human serum assessed as 2-(3-aminopiperidin-1-yl)-3-(2-chlorobenzyl)-5-methyl-4-oxo-4,5-dihydro-3H-imidazo[4,5-c]quinoline-7-carboxylic acid formation at 1 uM after 30 mins by HPLC/MS/MS analysis relative to control; assay type: ADME, cell-free; conditions: 0.5 h; method in brief: as §1
# Rattus norvegicus [22] = assay: Cmax in rat assessed as 2-(3-aminopiperidin-1-yl)-3-(2-chlorobenzyl)-5-methyl-4-oxo-4,5-dihydro-3H-imidazo[4,5-c]quinoline-7-carboxylic acid level at 20 mg/kg, po; assay type: ADME, organism-based; set-up: dose 20 mg/kg, route oral; conditions: in vivo
# Rattus norvegicus [23] = assay: Tmax in rat assessed as 2-(3-aminopiperidin-1-yl)-3-(2-chlorobenzyl)-5-methyl-4-oxo-4,5-dihydro-3H-imidazo[4,5-c]quinoline-7-carboxylic acid level at 20 mg/kg, po; assay type: ADME, organism-based; set-up: dose 20 mg/kg, route oral; conditions: in vivo
# Rattus norvegicus [24] = assay: AUC in rat assessed as 2-(3-aminopiperidin-1-yl)-3-(2-chlorobenzyl)-5-methyl-4-oxo-4,5-dihydro-3H-imidazo[4,5-c]quinoline-7-carboxylic acid level at 20 mg/kg, po; assay type: ADME, organism-based, Plasma; set-up: dose 20 mg/kg, route oral; conditions: in vivo
# Rattus norvegicus [25] = assay: Oral bioavailability in rat assessed as 2-(3-aminopiperidin-1-yl)-3-(2-chlorobenzyl)-5-methyl-4-oxo-4,5-dihydro-3H-imidazo[4,5-c]quinoline-7-carboxylic acid level at 20 mg/kg; assay type: ADME, organism-based; conditions: in vivo
# [26] = Solubility of the compound at pH 7.4; assay type: physicochemical; conditions: buffer
# [27] = Solubility of the compound at pH 5.5; assay type: physicochemical; conditions: buffer
# [28] = Solubility of the compound at pH 2.5; assay type: physicochemical; conditions: buffer
# [29] = AUC in rat at 1.5 mg/kg, iv; assay type: ADME, organism-based; set-up: dose 1.5 mg/kg, route intravenous; conditions: plasma
# [30] = Clearance in rat at 1.5 mg/kg, iv; assay type: ADME, organism-based; set-up: dose 1.5 mg/kg, route intravenous; conditions: in vivo
# [31] = Volume of distribution at steady state in rat at 1.5 mg/kg, iv; assay type: ADME, organism-based; set-up: dose 1.5 mg/kg, route intravenous; conditions: in vivo, read-out: Vdss
# [32] = Half life in rat at 1.5 mg/kg, iv; assay type: ADME, organism-based; set-up: dose 1.5 mg/kg, route intravenous; conditions: in vivo
# [33] = AUC in rat at 1 mg/kg, iv; assay type: ADME, organism-based; set-up: dose 1 mg/kg, route intravenous; conditions: plasma
# [34] = Clearance in rat at 1 mg/kg, iv; assay type: ADME, organism-based; set-up: dose 1 mg/kg, route intravenous; conditions: in vivo
# [35] = Volume of distribution at steady state in rat at 1 mg/kg, iv; assay type: ADME, organism-based; set-up: dose 1 mg/kg, route intravenous; conditions: in vivo, read-out: Vdss
# [36] = Half life in rat at 1 mg/kg, iv; assay type: ADME, organism-based; set-up: dose 1 mg/kg, route intravenous; conditions: in vivo
smiles,measurement,setting,value
Cn1c(=O)c2c(nc(N3CCC[C@@H](N)C3)n2Cc2ccccc2Cl)c2ccc(C(=O)O)cc21,CLH,Liver microsome [1],< 10 µL/min/mg
same,CLH,Liver microsome [2],< 10 µL/min/mg
same,Papp,[3],< 0.1 ×10⁻⁶ cm/s
same,Papp,[4],< 0.1 ×10⁻⁶ cm/s
same,AUC,[5],276 ng·h/mL
same,clearance,[6],181 mL/min/kg
same,Vd,[7],4.5 L/kg
same,half-life,[8],0.6 h
COC(=O)c1ccc2c(c1)c1nc(N3CCC[C@@H](N)C3)n(Cc3ccccc3Cl)c1c(=O)n2C.Cl,"remaining at 0.5 h, 1 µM",[9],< 0.5%
same,"remaining at 0.5 h, 1 µM",[10],72%
same,"remaining at 0.5 h, 1 µM",[11],> 99%
same,"remaining at 0.5 h, 1 µM",[12],80%
same,Drug metabolism,[13],metabolite_detected
same,Drug metabolism,Serum [14],metabolite_detected
same,Drug metabolism,[15],metabolite_detected
same,Drug metabolism,Serum [16],metabolite_detected
same,Papp,[3],34.1 ×10⁻⁶ cm/s
same,Papp,[4],47.4 ×10⁻⁶ cm/s
same,F,Rattus norvegicus [17],2.4%
Cl.Cn1c(=O)c2c(nc(N3CCC[C@@H](N)C3)n2Cc2ccccc2Cl)c2cc(C(=O)OCCN3CCOCC3)ccc21,"remaining at 0.5 h, 1 µM",[9],> 99%
same,"remaining at 0.5 h, 1 µM",[10],50%
same,"remaining at 0.5 h, 1 µM",[11],37%
same,"remaining at 0.5 h, 1 µM",[12],6.8%
same,Drug metabolism,[13],metabolite_detected
same,Drug metabolism,Serum [14],metabolite_detected
same,Drug metabolism,[15],metabolite_detected
same,Drug metabolism,Serum [16],metabolite_detected
same,Papp,[3],0.9 ×10⁻⁶ cm/s
same,Papp,[4],7.1 ×10⁻⁶ cm/s
Cc1oc(=O)oc1COC(=O)c1ccc2c3nc(N4CCC[C@@H](N)C4)n(Cc4ccccc4Cl)c3c(=O)n(C)c2c1.Cl,"remaining at 0.5 h, 1 µM",[9],1%
same,"remaining at 0.5 h, 1 µM",[10],< 0.5%
same,"remaining at 0.5 h, 1 µM",[11],17%
same,"remaining at 0.5 h, 1 µM",[12],< 0.5%
same,Drug metabolism,[18],metabolite_detected
same,Drug metabolism,Serum [19],metabolite_detected
same,Drug metabolism,[20],metabolite_detected
same,Drug metabolism,Serum [21],metabolite_detected
same,Papp,[3],12.5 ×10⁻⁶ cm/s
same,Papp,[4],14.2 ×10⁻⁶ cm/s
same,Cmax,Rattus norvegicus [22],81.7 ng/mL
same,Tmax,Rattus norvegicus [23],0.25 h
same,AUC,Rattus norvegicus [24],61.9 ng·h/mL
same,F,Rattus norvegicus [25],4%
same,solubility,[26],2 µg/mL
same,solubility,[27],2 µg/mL
same,solubility,[28],54 µg/mL
Cn1c(=O)c2c(nc(N3CCC[C@@H](N)C3)n2Cc2ccccc2Cl)c2cc(C(=O)O)ccc21,CLH,Liver microsome [1],< 10 µL/min/mg
same,CLH,Liver microsome [2],< 10 µL/min/mg
same,Papp,[3],< 0.1 ×10⁻⁶ cm/s
same,Papp,[4],< 0.1 ×10⁻⁶ cm/s
same,AUC,[29],188 ng·h/mL
same,clearance,[30],132 mL/min/kg
same,Vd,[31],2.9 L/kg
same,half-life,[32],1 h
Cn1c(=O)c2c(nc(N3CCC[C@@H](N)C3)n2Cc2cc(F)ccc2Cl)c2ccc(C(=O)O)cc21,AUC,[33],99.9 ng·h/mL
same,clearance,[34],167 mL/min/kg
same,Vd,[35],31.5 L/kg
same,half-life,[36],8.3 h
Cn1c(=O)c2c(nc(N3CCC[C@@H](N)C3)n2Cc2cc(F)ccc2Cl)c2cc(C(=O)O)ccc21,CLH,Liver microsome [1],< 10 µL/min/mg
same,CLH,Liver microsome [2],< 10 µL/min/mg
same,AUC,[33],75.3 ng·h/mL
same,clearance,[34],222 mL/min/kg
same,Vd,[35],7.1 L/kg
same,half-life,[36],1.3 h
